This is an account of results in the M2OR odorant receptor database.

The target in this assay is T1, OR1A1 (Homo sapiens) (UniProt Q9P1Q5).
T1 sequence (whole entry): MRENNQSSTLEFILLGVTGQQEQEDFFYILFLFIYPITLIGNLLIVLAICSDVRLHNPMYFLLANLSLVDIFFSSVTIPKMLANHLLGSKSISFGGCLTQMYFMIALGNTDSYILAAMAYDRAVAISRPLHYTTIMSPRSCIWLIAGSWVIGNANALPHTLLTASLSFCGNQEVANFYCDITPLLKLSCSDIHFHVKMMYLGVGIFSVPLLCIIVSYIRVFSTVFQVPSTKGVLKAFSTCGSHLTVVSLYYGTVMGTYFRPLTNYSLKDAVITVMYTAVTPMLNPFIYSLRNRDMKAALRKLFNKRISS
The settings on record: stereoisomer not certain. Put shortly:
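Transient luciferase assays in mammalian cell lines were common, though methods varied by source. The values come from published papers and their supplementary material, with extra details from the original authors when needed. Responsive refers to a measured signal the original authors judged statistically different from baseline, and non-responsive (inactive) to the remainder.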
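Note: active if original authors judged signal statistically different from baseline.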

Take `CCCCCCCCCC(=O)OCC`: the “odorant receptor agonist call” value is “inactive”.
